ChEMBL document CHEMBL5316316, “Designing Synthetic, Sulfated Glycosaminoglycan Mimetics That Are Orally Bioavailable and Exhibiting In Vivo Anticancer Activity” (J Med Chem, 2023)
Active and inactive are the calls of the source. No cut-off for these calls is given here.

Columns and labels:
[1] = Cytotoxicity against human HT-29 cells assessed as inhibition of spheroid growth; conditions: HT-29 cell spheroids
HT-29 [2] = assay: Cytotoxicity against human HT-29 cells assessed as reduction in cell viability incubated for 60 to 72 hrs by MTT assay; type: toxicity, cell-based; conditions: time 60-72 hrs
Outline: (§1)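 HT-29 monolayer cells were seeded at about 2.5 × 10^3 per well in DMEM:F12 with 10% FBS and incubated overnight at 37 °C, 5% CO2. Compound was added for 60–72 h. MTT (5 mg/mL in PBS) was added for 2–3 h, crystals were dissolved in DMSO and absorbance read at 590 nm. Results are percent of vehicle control, at least three replicates.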

[3] = Ex-vivo growth inhibition of mouse intestinal organoids at 100 mg/kg, po measured for 5 to 7 days by phase contrast microscopic analysis; conditions: in vivo
HT-29 [4] = assay: Antitumor activity against human CD133/CXCR4-induced HT-29 cells xenografted in NCR nude mouse assessed as spheroid formation at 100 mg/kg, po administered 5 times a week for 3 weeks by phase contrast microscopic analysis; type: functional, organism-based
Outline: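 Xenografts (Dual Hi HT-29, FUOX-pretreated, 100 mg/kg oral 5×/week for 3 weeks) were digested with collagenase IV and filtered at 70 μm. Cells were plated serially as 1°–3° spheroids on low-adhesion plates in stem cell medium with EGF and FGF. Spheroids of 50–150 μm were counted by phase contrast. At least three replicates.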

HT-29 [5] = assay: Cytotoxicity against human HT-29 cells assessed as reduction in cell viability at 100 uM incubated for 60 to 72 hrs by MTT assay; type: toxicity, cell-based; conditions: ht-29, 100 µM, time 60-72 hrs
Outline: as §1

[6] = Ex-vivo growth inhibition of mouse intestinal organoids measured for 5 to 7 days by phase contrast microscopic analysis; type: toxicity, Intestine; conditions: time 5-7 day
Outline: (§2)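 Intestinal pieces (2–4 cm) were taken from treated xenograft mice and chelated and dissociated into crypts. About 200–500 crypts were embedded in Matrigel under mouse IntestiCult medium at 37 °C, 5% CO2. Organoids were counted by phase contrast after 5–7 days.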

HT-29 [7] = assay: Antitumor activity against human HT-29 cells xenografted in NCR nude mouse assessed as spheroid formation at 50 mg/kg, ip; type: functional, organism-based
Outline: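 Bulk HT-29 xenografts in NCr nude mice were FUOX-pretreated, then given 50 mg/kg IP three times/week (8 doses), alone or with FUOX. Collagenase-digested tumor cells were serially cultured as 1°–4° spheroids in stem cell medium with EGF/FGF. Spheroids of 50–150 μm were counted by phase contrast, in at least three replicates.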

Plasma [8] = assay: Anticoagulant activity in human plasma assessed as prolongation of activated partial thromboplastin time by measuring concentration required to double APTT incubated for 4 mins by coagulometer analysis; type: functional, cell-free
Outline: (§3)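 Pooled normal citrated human plasma (90 μL) mixed with 10 μL compound and 100 μL prewarmed ellagic acid APTT reagent, incubated 4 min at 37 °C, then recalcified with 100 μL prewarmed 25 mM CaCl2. Clot time read on a fibrometer (one-stage recalcification). Water blank gave the baseline. Concentration doubling APTT came from a quadratic trend-line fit.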

[9] = Toxicity in NCR nude mouse xenografted with human HT-29 cells assessed as change in body weight at 100 mg/kg, po; type: organism-based; conditions: in vivo
Plasma [10] = assay: Anticoagulant activity in pooled human plasma assessed as prolongation of activated partial thromboplastin time incubated for 4 mins by coagulometer analysis; type: functional, cell-free
Outline: as §3

HT-29 [11] = assay: Antitumor activity against human HT-29 cells xenografted in NCR nude mouse assessed as reduction in DCAMKL1 expression level at 50 mg/kg, ip in presence of 5-fluorouracil and oxaliplatin of by Western blot analysis; type: functional, organism-based
Outline: (§4)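 Bulk HT-29 cells (1 × 10^6) were grown as subcutaneous xenografts in NCr nude mice and given FUOX (25 mg/kg FU + 2 mg/kg OX IP weekly for 3 weeks). Mice were then randomized (n = 4/arm) to 50 mg/kg IP three times/week (8 doses), alone or with FUOX. Tumor lysates (n = 2/group) were Western blotted for DCAMLK1 and BMI-1.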

[12] = Toxicity in NCR nude mouse xenografted with human HT-29 cells assessed as bleeding at 100 mg/kg, po; type: organism-based; conditions: in vivo
[13] = Ex-vivo growth inhibition of mouse intestinal organoids measured for 5 to 7 days in presence of 5-fluorouracil and oxaliplatin by phase contrast microscopic analysis; type: toxicity, Intestine; conditions: time 5-7 day
Outline: as §2

[14] = Toxicity in NCR nude mouse xenografted with human HT-29 cells assessed as change in body weight at 50 mg/kg, ip in presence 5-fluorouracil and oxaliplatin; type: organism-based; conditions: in vivo
HT-29 [15] = assay: Antitumor activity against human HT-29 cells xenografted in NCR nude mouse assessed as decrease in proportion of CSC at 100 mg/kg, po administered 5 times a week for 3 weeks by flow cytometry analysis
HT-29 [16] = assay: Antitumor activity against human HT-29 cells xenografted in NCR nude mouse assessed as reduction in tumor growth at 100 mg/kg, po administered 5 times a week for 3 weeks relative to control; type: functional; parameters: scale not given: the % may be the effect or the level left
Outline: (§5)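 Dual Hi (CD133+/CXCR4+) HT-29 cells, FACS-sorted, injected subcutaneously at 1 × 10^5 into NCr nude mice. Mice were then randomized to vehicle or 100 mg/kg oral gavage 5 times/week for 3 weeks. Tumor volume was measured by caliper three times weekly.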

HT-29 [17] = assay: Antitumor activity against human HT-29 cells xenografted in NCR nude mouse assessed as reduction in BMI-1 expression level at 50 mg/kg, ip in presence of 5-fluorouracil and oxaliplatin of by Western blot analysis; type: functional, organism-based
Outline: as §4

HT-29 [18] = assay: Antitumor activity against CD133/CXCR4-induced human HT-29 cells xenografted in NCR nude mouse assessed as reduction in tumor growth at 100 mg/kg, po administered 5 times a week for 3 weeks; type: functional, organism-based
Outline: as §5

HT-29 [19] = assay: Anticancer activity against human HT-29 cells assessed as inhibition of DCAMLK1 expression level; type: functional, cell-based
HT-29 [20] = assay: Anticancer activity against human HT-29 cells assessed as inhibition of LGR5 expression level; type: functional, cell-based
HT-29 [21] = assay: Anticancer activity against human HT-29 cells assessed as inhibition of CXCR4+ expression level; type: functional, cell-based
Plasma [22] = assay: Anticoagulant activity in pooled human plasma assessed as prolongation of activated partial thromboplastin time at 900 uM incubated for 4 mins by coagulometer analysis; type: functional
Outline: as §3

HT-29 [23] = assay: Antitumor activity against human HT-29 cells xenografted in NCR nude mouse assessed as reduction in tumor growth at 100 mg/kg, ip administered 3 times a week for 3 weeks; type: functional, organism-based
HT-29 [24] = assay: Anticancer activity against human HT-29 cells assessed as inhibition of CD133+ expression level; type: functional, cell-based
HT-29 [25] = assay: Antitumor activity against human HT-29 cells xenografted in NCR nude mouse assessed as reduction in tumor volume at 25 mg/kg, ip administered for 3 weeks in presence of oxaliplatin by vernier caliper method; type: functional, organism-based
Outline: (§6)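 HT-29 cells (1×10^6 bulk, or 1×10^5 FACS-sorted CD133+/CXCR4+) injected subcutaneously into NCr nude mice. Once tumors were palpable (>50 mm3), 5-fluorouracil 25 mg/kg plus oxaliplatin 2 mg/kg given IP weekly for 3 weeks, then mice randomized for further treatment. Tumor volume by Vernier caliper three times weekly. Ex vivo xenograft cells were digested with collagenase IV and assessed for 1°–4° spheroids (50–150 μm) and for Dual Hi/LGR5+ cells by flow cytometry.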

HT-29 [26] = assay: Antitumor activity against human HT-29 cells xenografted in NCR nude mouse assessed as increase in proportion of CSC at 25 mg/kg, ip administered for 3 weeks in presence of oxaliplatin by flow cytometry analysis (reference value: 11.37 %); type: functional
Outline: as §6

HT-29 [27] = assay: Antitumor activity against human HT-29 cells xenografted in NCR nude mouse assessed as increase in number of spheroids at 25 mg/kg, ip administered for 3 weeks in presence of oxaliplatin; type: functional, organism-based
Outline: as §6

HT-29 [28] = assay: Antitumor activity against human HT-29 cells xenografted in NCR nude mouse assessed as spheroid formation at 25 mg/kg, ip administered for 3 weeks in presence of oxaliplatin; type: functional, organism-based
Outline: as §6

In the case of `O=c1cc(-c2ccc(OS(=O)(=O)[O-])cc2)oc2cc(OS(=O)(=O)[O-])cc(OCC3CCC(COc4cc(OS(=O)(=O)[O-])cc5oc(-c6ccc(OS(=O)(=O)[O-])cc6)cc(=O)c45)CC3)c12.[Na+].[Na+].[Na+].[Na+]` (configuration not stated), the IC50 [1] is reported as 46 µM and the Activity (HT-29 [2]) is reported as “Non-Toxic”.
In the case of `CC(C)CCC[C@@H](C)[C@H]1CC[C@H]2[C@@H]3CC=C4C[C@@H](OCCOc5cc(-c6oc7cc(OS(=O)(=O)[O-])cc(OCCCOc8cc(OS(=O)(=O)[O-])cc9oc(-c%10ccc(OS(=O)(=O)[O-])c(OS(=O)(=O)[O-])c%10)c(OS(=O)(=O)[O-])c(=O)c89)c7c(=O)c6OS(=O)(=O)[O-])ccc5OS(=O)(=O)[O-])CC[C@]4(C)[C@H]3CC[C@]12C.[Na+].[Na+].[Na+].[Na+].[Na+].[Na+].[Na+]`, the Activity [3] is reported as “Non-Toxic”, the Activity (HT-29 [4]) is reported as “Active” and the Activity (HT-29 [5]) is reported as “Toxic”. For the same compound, the Activity [6] was “Non-Toxic”, the Activity (HT-29 [7]) was “Active” and the Activity (Plasma [8]) was “Active”. The Activity [9] was “Non-Toxic”, the Activity (Plasma [10]) was “Dose-Dependent Effect” and the Activity (HT-29 [11]) was “Active”. For the same compound, the Activity [12] was “Non-Toxic”, the IC50 [1] was 5.5 µM and the Activity [13] was “Non-Toxic”. The Activity [14] was “Non-Toxic”, the Activity (HT-29 [15]) was “Active” and the Activity (HT-29 [16]) was about 70%. For the same compound, the Activity (HT-29 [17]) was “Active” and the Activity (HT-29 [18]) was “Active”.
In the case of `O=c1c(OS(=O)(=O)[O-])c(-c2ccc(OS(=O)(=O)[O-])c(OS(=O)(=O)[O-])c2)oc2cc(OS(=O)(=O)[O-])cc(OCCCOc3cc(OS(=O)(=O)[O-])cc4oc(-c5ccc(OS(=O)(=O)[O-])c(OS(=O)(=O)[O-])c5)c(OS(=O)(=O)[O-])c(=O)c34)c12.[Na+].[Na+].[Na+].[Na+].[Na+].[Na+].[Na+].[Na+]`, the Activity (HT-29 [19]) is reported as “Active”, the Activity (HT-29 [20]) is reported as “Active” and the Activity (Plasma [10]) is reported as “Dose-Dependent Effect”. The Activity (HT-29 [21]) was “Active”, the IC50 [1] was 29.6 µM and the APTT (Plasma [22]) was 68 s. The Activity (HT-29 [23]) was “Active”, the Activity (HT-29 [24]) was “Active” and the Activity (HT-29 [2]) was “Non-Toxic”.
For `O=c1[nH]cc(F)c(=O)[nH]1` [FLUOROURACIL], the Activity (HT-29 [25]) was “Active”, the Activity (HT-29 [26]) was 26.4% and the Activity (HT-29 [27]) was “Active”. For the same compound, the Activity (HT-29 [28]) was “Active”.
